Results collected from several papers.
Compare with care: the assays were run in different laboratories.
Target: Serine/threonine-protein kinase 17A (STK17A, Homo sapiens, UniProt Q9UEE5)
One construct used (Q9UEE5 1-414): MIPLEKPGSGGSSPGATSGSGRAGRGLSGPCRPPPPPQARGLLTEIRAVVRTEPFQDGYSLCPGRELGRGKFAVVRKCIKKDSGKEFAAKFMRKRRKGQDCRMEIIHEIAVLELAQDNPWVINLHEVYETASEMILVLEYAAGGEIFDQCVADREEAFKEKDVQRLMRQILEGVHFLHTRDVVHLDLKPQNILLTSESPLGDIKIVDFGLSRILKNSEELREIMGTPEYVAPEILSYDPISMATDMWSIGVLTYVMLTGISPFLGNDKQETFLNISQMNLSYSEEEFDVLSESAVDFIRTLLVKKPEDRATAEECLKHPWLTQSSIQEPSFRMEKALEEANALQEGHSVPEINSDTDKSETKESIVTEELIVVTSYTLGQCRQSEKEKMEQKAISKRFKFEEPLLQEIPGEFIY

COc1cc(-c2cn(C3CCc4c(F)cccc4N(CC(F)(F)F)C3=O)nn2)ccc1-n1cnc(C)c1 (stereo not shown)
remaining binding (cell-free assay, competition with immobilised ligand; 1 µM): 100%

O=C(NCC1CCOCC1)c1n[nH]cc1NC(=O)c1c(F)cccc1F
remaining binding (binding, competition with immobilised ligand; 1 µM): 94%

COc1ncc2cc3ccccc3nc2c1C#N
remaining binding (cell-free assay, competition with immobilised ligand; 5 µM): 100%

C[C@H](c1cccc(C#N)c1)n1cc(Cl)cc(C(N)=O)c1=N
remaining binding (cell-free assay, competition with immobilised ligand; 1 µM): 85%

CN(C)c1ncc(F)c(-c2cnn3ncccc23)n1
remaining binding (binding; 1 µM): 95%

Cc1cnc(Nc2ccc(C(=O)N3CCC(N4CCCC4)CC3)cc2)nc1-c1cc2ccccc2s1
remaining binding (binding, competition with immobilised ligand; 1 µM): 0.1%

COc1cnc(Nc2cccc(S(N)(=O)=O)c2)nc1N1CCN(c2ccccc2)CC1
remaining binding (binding, competition with immobilised ligand; 1 µM): 100%

COc1ccnn2ncc(-c3ccnc(N(C)C)n3)c12
remaining binding (binding; 1 µM): 96%

FC(F)(F)Oc1cccc(-c2cnc3ccc(-c4ccncc4)nn23)c1
remaining binding (cell-free assay, competition with immobilised ligand; 5 µM): 12%

COc1ccc2c(O[C@@H]3C[C@H]4C(=O)N[C@]5(C(=O)O)CC5/C=C\CCCCC[C@H](NC(=O)OC5CCCC5)C(=O)N4C3)cc(-c3csc(NC(=O)C(C)C)n3)nc2c1C (stereo partly shown)
remaining binding (cell-free assay, competition with immobilised ligand; 1 µM): 99%

C=CC(=O)N1CCC(C(=O)NCC(=O)N2CCN(c3nc(-c4cnc(N)nc4C(F)F)nc(N4CCOCC4)n3)CC2)CC1
remaining binding (binding, competition with immobilised ligand; 1 µM): 100%

O=C(c1ccc(Nc2nccc(-c3cc4ccccc4s3)n2)cc1)N1CCC(N2CCCC2)CC1
remaining binding (binding, competition with immobilised ligand; 1 µM): 0.3%

C[C@H]1CCN(c2nccc(-c3cnn4ncccc34)n2)C1
remaining binding (binding; 1 µM): 13%

CC1=C(C#N)[C@@H](c2ccc3[nH]nc(C)c3c2)C(C#N)=C(c2ccc(Cl)cc2)N1
remaining binding (cell-free assay, competition with immobilised ligand; 1 µM): 100%

CN(c1nccc(-c2cnn3ncccc23)n1)C1CC1
remaining binding (binding; 1 µM): 100%

Cn1nc(C(=O)NCc2ccc(C(=O)O)cc2)cc1-c1ccc2[nH]ccc2c1
remaining binding (cell-free assay, competition with immobilised ligand; 0.1 µM): 92%

Cc1cnn2ncc(-c3ccnc(N(C)C)n3)c2c1
remaining binding (binding; 1 µM): 86%

O=C(c1ccc(Nc2ncc(Cl)c(-c3cc4ccccc4s3)n2)cc1)N1CCC(N2CCCC2)CC1
remaining binding (binding, competition with immobilised ligand; 1 µM): 0%

CSc1cccnc1N1CCN(Cc2nc3ccccc3[nH]2)CC1
remaining binding (cell-free assay, competition with immobilised ligand; 1 µM): 98%

F[C@@H]1CCN(c2nccc(-c3cnn4ncccc34)n2)C1
remaining binding (binding; 1 µM): 100%

O=C(NCc1ncc(C(F)(F)F)cc1Cl)c1ccc2c(c1)C1(CCS(=O)(=O)CC1)[C@@H](C1CC1)N2S(=O)(=O)c1ccc(F)cc1
remaining binding (cell-free assay, competition with immobilised ligand; 1 µM): 73%

N[C@@H]1CCN(c2nccc(-c3cnn4ncccc34)n2)C1
remaining binding (binding; 1 µM): 100%
